Test system: U2OS
Assay: Multiplex assay against U2OS
Assay type: toxicity, cell-based
Conditions: human
In short: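 Live cells were stained at seeding with Hoechst33342, BioTracker Green Microtubule Cytoskeleton Dye, MitoTracker Red and Annexin V Alexa Fluor 680. Following compound addition, they were imaged on a CQ1 microscope at 37°C and 5% CO2 and gated by CellPathfinder machine learning into Hoechst high-intensity objects or normal cells, with normal cells split into healthy, pyknosed or fragmented nuclei and pyknosed cells into mitotic or apoptotic. Tubulin, mitochondrial-mass and membrane-permeability phenotypes are per cents of healthy-nucleus cells.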

[1] = 12 h, 1 µM, compound concentration 1 uM, replicate 1
[2] = 12 h, 1 µM, compound concentration 1 uM, replicate 2
[3] = 12 h, 10 µM, compound concentration 10 uM, replicate 1
[4] = 12 h, 10 µM, compound concentration 10 uM, replicate 2
[5] = 24 h, 1 µM, compound concentration 1 uM, replicate 1
[6] = 24 h, 1 µM, compound concentration 1 uM, replicate 2
[7] = 24 h, 10 µM, compound concentration 10 uM, replicate 1
[8] = 24 h, 10 µM, compound concentration 10 uM, replicate 2
[9] = 48 h, 1 µM, compound concentration 1 uM, replicate 1
[10] = 48 h, 1 µM, compound concentration 1 uM, replicate 2
[11] = 48 h, 10 µM, compound concentration 10 uM, replicate 1
[12] = 48 h, 10 µM, compound concentration 10 uM, replicate 2

## Cc1ccc(OCC(O)C(C)NC(C)C)c2c1CCC2.Cl (stereo unspecified)
[1]
  Population Apoptotic (%): 63%
  Population Fragmented Nuclei (%): 19%
  Population Healthy Nuclei (%): 66%
  Population Hoechst High Intensity Objects (%): 2%
  Population Membrane Permeable-Phenotype (%): 8%
  Population Mitochondria Different-Phenotype (%): 3%
  Population Mitotic Cells (%): 36%
  Population Normal (%): 97%
  Population Pyknosed Nuclei (%): 13%
  Population Tubulin-Different-Phenotype (%): 4%
  Total Cell Count: 222
[2]
  Population Apoptotic (%): 90%
  Population Fragmented Nuclei (%): 11%
  Population Healthy Nuclei (%): 79%
  Population Hoechst High Intensity Objects (%): 1%
  Population Membrane Permeable-Phenotype (%): 7%
  Population Mitochondria Different-Phenotype (%): 2%
  Population Mitotic Cells (%): 9%
  Population Normal (%): 98%
  Population Pyknosed Nuclei (%): 8%
  Population Tubulin-Different-Phenotype (%): 2%
  Total Cell Count: 129
[3]
  Population Apoptotic (%): 61%
  Population Fragmented Nuclei (%): 30%
  Population Healthy Nuclei (%): 52%
  Population Hoechst High Intensity Objects (%): 5%
  Population Membrane Permeable-Phenotype (%): 14%
  Population Mitochondria Different-Phenotype (%): 17%
  Population Mitotic Cells (%): 38%
  Population Normal (%): 94%
  Population Pyknosed Nuclei (%): 16%
  Population Tubulin-Different-Phenotype (%): 8%
  Total Cell Count: 215
[4]
  Population Apoptotic (%): 80%
  Population Fragmented Nuclei (%): 11%
  Population Healthy Nuclei (%): 81%
  Population Hoechst High Intensity Objects (%): 0%
  Population Membrane Permeable-Phenotype (%): 9%
  Population Mitochondria Different-Phenotype (%): 22%
  Population Mitotic Cells (%): 20%
  Population Normal (%): 99%
  Population Pyknosed Nuclei (%): 7%
  Population Tubulin-Different-Phenotype (%): 9%
  Total Cell Count: 137
[5]
  Population Apoptotic (%): 88%
  Population Fragmented Nuclei (%): 14%
  Population Healthy Nuclei (%): 75%
  Population Hoechst High Intensity Objects (%): 0%
  Population Membrane Permeable-Phenotype (%): 5%
  Population Mitochondria Different-Phenotype (%): 3%
  Population Mitotic Cells (%): 11%
  Population Normal (%): 100%
  Population Pyknosed Nuclei (%): 10%
  Population Tubulin-Different-Phenotype (%): 4%
  Total Cell Count: 255
[6]
  Population Apoptotic (%): 93%
  Population Fragmented Nuclei (%): 15%
  Population Healthy Nuclei (%): 73%
  Population Hoechst High Intensity Objects (%): 1%
  Population Membrane Permeable-Phenotype (%): 3%
  Population Mitochondria Different-Phenotype (%): 5%
  Population Mitotic Cells (%): 6%
  Population Normal (%): 98%
  Population Tubulin-Different-Phenotype (%): 0%
  Total Cell Count: 155
[7]
  Population Apoptotic (%): 82%
  Population Fragmented Nuclei (%): 26%
  Population Healthy Nuclei (%): 56%
  Population Hoechst High Intensity Objects (%): 3%
  Population Membrane Permeable-Phenotype (%): 10%
  Population Mitochondria Different-Phenotype (%): 17%
  Population Mitotic Cells (%): 17%
  Population Normal (%): 96%
  Population Pyknosed Nuclei (%): 17%
  Population Tubulin-Different-Phenotype (%): 4%
  Total Cell Count: 230
[8]
  Population Apoptotic (%): 92%
  Population Fragmented Nuclei (%): 14%
  Population Healthy Nuclei (%): 77%
  Population Hoechst High Intensity Objects (%): 2%
  Population Membrane Permeable-Phenotype (%): 12%
  Population Mitochondria Different-Phenotype (%): 11%
  Population Mitotic Cells (%): 7%
  Population Normal (%): 97%
  Population Pyknosed Nuclei (%): 8%
  Population Tubulin-Different-Phenotype (%): 6%
  Total Cell Count: 172
[9]
  Population Apoptotic (%): 88%
  Population Fragmented Nuclei (%): 14%
  Population Healthy Nuclei (%): 73%
  Population Hoechst High Intensity Objects (%): 0%
  Population Membrane Permeable-Phenotype (%): 6%
  Population Mitochondria Different-Phenotype (%): 4%
  Population Mitotic Cells (%): 11%
  Population Normal (%): 99%
  Population Pyknosed Nuclei (%): 12%
  Population Tubulin-Different-Phenotype (%): 3%
  Total Cell Count: 377
[10]
  Population Apoptotic (%): 80%
  Population Fragmented Nuclei (%): 20%
  Population Healthy Nuclei (%): 69%
  Population Hoechst High Intensity Objects (%): 2%
  Population Membrane Permeable-Phenotype (%): 5%
  Population Mitochondria Different-Phenotype (%): 3%
  Population Mitotic Cells (%): 20%
  Population Normal (%): 97%
  Population Pyknosed Nuclei (%): 10%
  Population Tubulin-Different-Phenotype (%): 2%
  Total Cell Count: 202
[11]
  Population Apoptotic (%): 82%
  Population Fragmented Nuclei (%): 23%
  Population Healthy Nuclei (%): 63%
  Population Hoechst High Intensity Objects (%): 4%
  Population Membrane Permeable-Phenotype (%): 12%
  Population Mitochondria Different-Phenotype (%): 12%
  Population Mitotic Cells (%): 17%
  Population Normal (%): 95%
  Population Pyknosed Nuclei (%): 13%
  Population Tubulin-Different-Phenotype (%): 6%
  Total Cell Count: 306
[12]
  Population Apoptotic (%): 77%
  Population Fragmented Nuclei (%): 15%
  Population Healthy Nuclei (%): 73%
  Population Hoechst High Intensity Objects (%): 0%
  Population Membrane Permeable-Phenotype (%): 7%
  Population Mitochondria Different-Phenotype (%): 4%
  Population Mitotic Cells (%): 22%
  Population Normal (%): 99%
  Population Pyknosed Nuclei (%): 11%
  Population Tubulin-Different-Phenotype (%): 3%
  Total Cell Count: 246

## Cc1cc(O)c(-c2ccc([C@@H](C)CN(C)C)cc2)c2c1[nH]c(=O)c1sccc12
[1]
  Population Apoptotic (%): 80%
  Population Fragmented Nuclei (%): 38%
  Population Healthy Nuclei (%): 48%
  Population Hoechst High Intensity Objects (%): 4%
  Population Membrane Permeable-Phenotype (%): 21%
  Population Mitochondria Different-Phenotype (%): 17%
  Population Mitotic Cells (%): 19%
  Population Normal (%): 95%
  Population Pyknosed Nuclei (%): 12%
  Population Tubulin-Different-Phenotype (%): 12%
  Total Cell Count: 252
[2]
  Population Apoptotic (%): 70%
  Population Fragmented Nuclei (%): 25%
  Population Healthy Nuclei (%): 63%
  Population Hoechst High Intensity Objects (%): 2%
  Population Membrane Permeable-Phenotype (%): 9%
  Population Mitochondria Different-Phenotype (%): 14%
  Population Mitotic Cells (%): 30%
  Population Normal (%): 97%
  Population Pyknosed Nuclei (%): 11%
  Population Tubulin-Different-Phenotype (%): 14%
  Total Cell Count: 89
[3]
  Population Apoptotic (%): 64%
  Population Fragmented Nuclei (%): 28%
  Population Healthy Nuclei (%): 50%
  Population Hoechst High Intensity Objects (%): 4%
  Population Membrane Permeable-Phenotype (%): 54%
  Population Mitochondria Different-Phenotype (%): 62%
  Population Mitotic Cells (%): 35%
  Population Normal (%): 95%
  Population Pyknosed Nuclei (%): 21%
  Population Tubulin-Different-Phenotype (%): 72%
  Total Cell Count: 222
[4]
  Population Apoptotic (%): 69%
  Population Fragmented Nuclei (%): 20%
  Population Healthy Nuclei (%): 56%
  Population Hoechst High Intensity Objects (%): 8%
  Population Membrane Permeable-Phenotype (%): 22%
  Population Mitochondria Different-Phenotype (%): 61%
  Population Mitotic Cells (%): 30%
  Population Normal (%): 91%
  Population Pyknosed Nuclei (%): 22%
  Population Tubulin-Different-Phenotype (%): 45%
  Total Cell Count: 110
[5]
  Population Apoptotic (%): 92%
  Population Fragmented Nuclei (%): 43%
  Population Healthy Nuclei (%): 34%
  Population Hoechst High Intensity Objects (%): 8%
  Population Membrane Permeable-Phenotype (%): 20%
  Population Mitochondria Different-Phenotype (%): 25%
  Population Mitotic Cells (%): 7%
  Population Normal (%): 91%
  Population Pyknosed Nuclei (%): 21%
  Population Tubulin-Different-Phenotype (%): 19%
  Total Cell Count: 256
[6]
  Population Apoptotic (%): 100%
  Population Fragmented Nuclei (%): 41%
  Population Healthy Nuclei (%): 41%
  Population Hoechst High Intensity Objects (%): 6%
  Population Membrane Permeable-Phenotype (%): 15%
  Population Mitochondria Different-Phenotype (%): 21%
  Population Mitotic Cells (%): 0%
  Population Normal (%): 93%
  Population Pyknosed Nuclei (%): 17%
  Population Tubulin-Different-Phenotype (%): 12%
  Total Cell Count: 83
[7]
  Population Apoptotic (%): 81%
  Population Fragmented Nuclei (%): 36%
  Population Healthy Nuclei (%): 35%
  Population Hoechst High Intensity Objects (%): 9%
  Population Membrane Permeable-Phenotype (%): 16%
  Population Mitochondria Different-Phenotype (%): 70%
  Population Mitotic Cells (%): 18%
  Population Normal (%): 90%
  Population Pyknosed Nuclei (%): 27%
  Population Tubulin-Different-Phenotype (%): 47%
  Total Cell Count: 210
[8]
  Population Apoptotic (%): 82%
  Population Fragmented Nuclei (%): 40%
  Population Healthy Nuclei (%): 31%
  Population Hoechst High Intensity Objects (%): 12%
  Population Membrane Permeable-Phenotype (%): 25%
  Population Mitochondria Different-Phenotype (%): 62%
  Population Mitotic Cells (%): 17%
  Population Normal (%): 87%
  Population Pyknosed Nuclei (%): 28%
  Population Tubulin-Different-Phenotype (%): 34%
  Total Cell Count: 118
[9]
  Population Apoptotic (%): 96%
  Population Fragmented Nuclei (%): 53%
  Population Healthy Nuclei (%): 18%
  Population Hoechst High Intensity Objects (%): 17%
  Population Membrane Permeable-Phenotype (%): 23%
  Population Mitochondria Different-Phenotype (%): 25%
  Population Mitotic Cells (%): 3%
  Population Normal (%): 82%
  Population Pyknosed Nuclei (%): 27%
  Population Tubulin-Different-Phenotype (%): 25%
  Total Cell Count: 250
[10]
  Population Apoptotic (%): 100%
  Population Fragmented Nuclei (%): 64%
  Population Healthy Nuclei (%): 19%
  Population Hoechst High Intensity Objects (%): 15%
  Population Membrane Permeable-Phenotype (%): 35%
  Population Mitochondria Different-Phenotype (%): 35%
  Population Mitotic Cells (%): 0%
  Population Normal (%): 84%
  Population Pyknosed Nuclei (%): 15%
  Total Cell Count: 120
[11]
  Population Apoptotic (%): 96%
  Population Fragmented Nuclei (%): 50%
  Population Healthy Nuclei (%): 17%
  Population Hoechst High Intensity Objects (%): 20%
  Population Membrane Permeable-Phenotype (%): 25%
  Population Mitochondria Different-Phenotype (%): 45%
  Population Mitotic Cells (%): 3%
  Population Normal (%): 79%
  Population Pyknosed Nuclei (%): 31%
  Population Tubulin-Different-Phenotype (%): 32%
  Total Cell Count: 220
[12]
  Population Apoptotic (%): 100%
  Population Fragmented Nuclei (%): 54%
  Population Healthy Nuclei (%): 13%
  Population Hoechst High Intensity Objects (%): 15%
  Population Membrane Permeable-Phenotype (%): 64%
  Population Mitochondria Different-Phenotype (%): 50%
  Population Mitotic Cells (%): 0%
  Population Normal (%): 84%
  Population Tubulin-Different-Phenotype (%): 64%
  Total Cell Count: 120
